The results in this text go back to ChEMBL document CHEMBL4308914, “Discovery of potent, low-absorbable sodium-dependent glucose cotransporter 1 (SGLT1) inhibitor SGL5213 for type 2 diabetes treatment” (Bioorg Med Chem, 2019).

In data set [1] the target is T1, Sodium/glucose cotransporter 1 (Homo sapiens, UniProt P13866).
T1 sequence (P13866 whole entry): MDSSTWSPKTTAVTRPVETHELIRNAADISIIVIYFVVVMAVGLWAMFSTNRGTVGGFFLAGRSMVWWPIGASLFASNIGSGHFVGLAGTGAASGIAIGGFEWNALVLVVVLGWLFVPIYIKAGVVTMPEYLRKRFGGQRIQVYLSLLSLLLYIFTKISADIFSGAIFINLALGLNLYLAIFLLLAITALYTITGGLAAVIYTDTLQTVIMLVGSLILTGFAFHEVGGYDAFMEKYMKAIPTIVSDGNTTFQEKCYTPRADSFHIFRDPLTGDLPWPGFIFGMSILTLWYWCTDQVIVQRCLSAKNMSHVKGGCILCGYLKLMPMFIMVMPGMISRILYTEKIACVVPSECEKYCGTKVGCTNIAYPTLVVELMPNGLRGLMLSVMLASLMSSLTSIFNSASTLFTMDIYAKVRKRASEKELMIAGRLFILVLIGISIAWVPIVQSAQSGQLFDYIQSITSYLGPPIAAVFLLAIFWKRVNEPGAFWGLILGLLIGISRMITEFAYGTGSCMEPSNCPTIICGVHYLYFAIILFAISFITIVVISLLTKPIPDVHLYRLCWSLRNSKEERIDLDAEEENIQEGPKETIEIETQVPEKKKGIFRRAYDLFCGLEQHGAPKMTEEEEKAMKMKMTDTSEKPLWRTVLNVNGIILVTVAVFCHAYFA
Put plainly: Inhibition of human SGLT1 expressed in CHOK1 cells assessed as reduction in sodium-dependent glucose uptake after 30 mins in presence of [14C]-methyl-alpha -D-glucopyranoside by microbeta counting method. The format is cell-based. The method in brief: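 CHO-K1 cells stably expressing human SGLT1, preincubated 20 min in Na-free choline buffer (pH 7.4). Uptake buffer (140 mM NaCl, HEPES/Tris pH 7.4) with 0.1 mM methyl-α-D-glucopyranoside plus [14C] tracer and test compound, 30 min at 37 °C. Cells washed, lysed in NaOH, radioactivity counted. Choline-for-Na buffer as background. Six concentrations; IC50 vs untreated control; mean of at least two experiments.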

Data set [2] addresses T2, Sodium/glucose cotransporter 2 (Homo sapiens, UniProt P31639).
T2 sequence (P31639 whole entry): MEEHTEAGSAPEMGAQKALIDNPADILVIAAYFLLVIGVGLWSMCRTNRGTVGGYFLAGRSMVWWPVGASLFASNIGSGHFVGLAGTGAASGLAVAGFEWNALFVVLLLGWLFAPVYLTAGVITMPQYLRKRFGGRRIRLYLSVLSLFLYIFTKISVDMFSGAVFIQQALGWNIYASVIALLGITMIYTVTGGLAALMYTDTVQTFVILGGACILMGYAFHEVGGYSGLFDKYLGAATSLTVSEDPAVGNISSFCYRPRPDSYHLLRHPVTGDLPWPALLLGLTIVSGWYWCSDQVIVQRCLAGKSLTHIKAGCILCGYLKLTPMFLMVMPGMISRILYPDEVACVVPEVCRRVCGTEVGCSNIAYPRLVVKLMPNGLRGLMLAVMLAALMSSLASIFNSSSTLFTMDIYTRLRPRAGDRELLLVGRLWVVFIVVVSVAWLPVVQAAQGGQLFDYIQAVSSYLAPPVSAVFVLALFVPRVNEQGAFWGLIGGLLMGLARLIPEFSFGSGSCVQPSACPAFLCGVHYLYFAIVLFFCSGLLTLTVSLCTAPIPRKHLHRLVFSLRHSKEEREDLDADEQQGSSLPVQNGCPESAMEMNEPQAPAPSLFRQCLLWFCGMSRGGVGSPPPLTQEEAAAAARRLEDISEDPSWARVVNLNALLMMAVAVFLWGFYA
Description: Inhibition of human SGLT2 expressed in CHOK1 cells assessed as reduction in sodium-dependent glucose uptake after 1 hr in presence of [14C]-methyl-alpha -D-glucopyranoside by microbeta counting method. Format: cell-based. The method in brief: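 Human SGLT2 stably expressed in CHO-K1 cells; 20 min Na-free choline pretreatment, then Na+ uptake buffer pH 7.4 with 1 mM methyl-α-D-glucopyranoside containing [14C] label plus compound, 1 h at 37 °C. Washed, NaOH lysis, scintillation counting; Na-free buffer for background. IC50 from six concentrations relative to uninhibited uptake; mean of at least two experiments.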

Data set [3] in a line: Permeability of the compound at pH 7.4 by PAMPA assay. Format: ADME. The conditions noted are these: read-out: permeability. The method in brief:
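PAMPA at pH 7.4: filter coated with GIT-0 lipid; donor compartment holds compound in universal buffer at 25 μM or 5 μM; permeability reported as ×10⁻⁶ cm/s.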
For orientation: The PAMPA barrier holds no transporters, so it reflects passive diffusion.

Data set [4] in a line: Total clearance in Sprague-Dawley rat at 0.4 mg/kg, iv. Format: ADME, organism-based. The conditions noted are these: in vivo. In outline: (§1)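 Fasted male SD rats, single i.v. dose in saline; tail-vein blood sampled over time, plasma analysed by LC-MS/MS. Parameters by non-compartmental analysis; mean of three animals.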
A short description of data set [5]: Drug uptake in Sprague-Dawley rat kidney at 0.3 mg/kg, iv administered as single dose after 2 hrs by LCMS analysis. The format is ADME, organism-based. The conditions noted are these: read-out: Drug uptake. The method in brief: (§2)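 Fasted male SD rats given single i.v. dose in saline; animals euthanized at 2, 24 and 72 h, kidneys homogenized in purified water and unchanged drug measured by LC-MS/MS (ng/g tissue). Mean ± SD of three animals; 72 h level also expressed relative to 2 h value.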

A short description of data set [6]: Drug uptake in Sprague-Dawley rat kidney at 0.3 mg/kg, iv administered as single dose after 24 hrs by LCMS analysis. The format is ADME, organism-based. Particulars: read-out: Drug uptake. The method in brief:
as §2

Data set [7] can be described thus: Volume of distribution at steady sate in Sprague-Dawley rat at 0.4 mg/kg, iv. The format is ADME, organism-based. Particulars: in vivo, read-out: Vdss. In outline: as §1
The nature of data set [8]: Drug uptake in Sprague-Dawley rat kidney assessed as unchanged drug level at 0.3 mg/kg, iv administered as single dose after 72 hrs by LCMS analysis relative to control. The format is ADME, organism-based. Particulars: in vivo. The method in brief: as §2
Data set [9] is described as follows: Drug excretion in bile duct cannulated Sprague-Dawley rat urine at 0.3 mg/kg, iv administered as single dose after 24 hrs by LCMS analysis. Format: ADME, organism-based. Particulars: read-out: Drug excretion. The method in brief:
(§3)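 Bile duct-cannulated SD rats given single i.v. dose in saline; urine and bile collected over 24 h. Unchanged drug quantified by LC-MS/MS and expressed as cumulative % of dose; mean ± SD of three animals.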

The nature of data set [10]: Drug excretion in bile duct cannulated Sprague-Dawley rat bile at 0.3 mg/kg, iv administered as single dose after 24 hrs by LCMS analysis. The format is ADME, organism-based. Particulars: read-out: Drug excretion. In outline: as §3
A short description of data set [11]: Oral bioavailability in Sprague-Dawley rat at 30 mg/kg. Particulars: in vivo. Format: ADME, organism-based. The method in brief:
(§4)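 Fasted male SD rats dosed orally in 0.5% CMC Na; tail-vein plasma sampled over time and analysed by LC-MS/MS. Non-compartmental analysis; bioavailability relative to i.v. dosing in saline; mean of three animals.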

A short description of data set [12]: Cmax in Sprague-Dawley rat at 30 mg/kg, po. On the set-up: dose 30 mg/kg, route oral. The format is ADME, organism-based. The conditions noted are these: in vivo. In outline:
as §4

Data set [13] in a line: Drug uptake in Sprague-Dawley rat kidney at 0.3 mg/kg, iv administered as single dose after 72 hrs by LCMS analysis. Format: ADME, organism-based. The conditions noted are these: read-out: Drug uptake. In outline: as §2
A short description of data set [14]: Tmax in Sprague-Dawley rat at 30 mg/kg, po. The format is ADME, organism-based. The conditions noted are these: in vivo. In outline:
as §4

In data set [15] the test system is Rattus norvegicus. Put plainly: Antidiabetic activity in Sprague-Dawley rat assessed as reduction in blood glucose AUC (0 to 2 hrs) at 3 mg/kg, po dosed just prior to sucrose loading measured up to 120 mins by sucrose tolerance test relative to control. The format is functional. Set-up: scale not given: the % may be the effect or the level left.
Data set [16] has as its system Rattus norvegicus. Put plainly: Antidiabetic activity in Sprague-Dawley rat assessed as reduction in blood glucose AUC (0 to 2 hrs) at 1 mg/kg, po dosed just prior to sucrose loading measured up to 120 mins by sucrose tolerance test relative to control. The format is functional. Set-up: scale not given: the % may be the effect or the level left.
The nature of data set [17]: Gastrointestinal toxicity in Sprague-Dawley rat assessed as induction of diarrhea at 0.3 to 3 mg/kg, po dosed just prior to sucrose loading measured up to 120 mins during sucrose tolerance test relative to control. The format is organism-based. Particulars: in vivo, 2 h.
For data set [18], the system named is Rattus norvegicus. Description: Antidiabetic activity in Sprague-Dawley rat assessed as reduction in blood glucose AUC (0 to 2 hrs) at 0.3 mg/kg, po dosed just prior to sucrose loading measured up to 120 mins by sucrose tolerance test relative to control. Format: functional. Set-up: scale not given: the % may be the effect or the level left.
Data set [19] concerns Rattus norvegicus. Put plainly: Antidiabetic activity in Sprague-Dawley rat assessed as reduction in blood glucose AUC (0 to 2 hrs) at 0.3 to 3 mg/kg, po dosed just prior to sucrose loading measured up to 120 mins by sucrose tolerance test relative to control. The format is functional.
Data set [20] can be described thus: Half life in Sprague-Dawley rat at 0.4 mg/kg, iv. The format is ADME, organism-based. The conditions noted are these: in vivo. The method in brief: as §1

The term IC50 denotes the concentration needed to halve the response being measured. In general, clearance refers to the volume of plasma or blood freed of the substance per unit of time. As usually defined, the bioavailability is the share of a dose that reaches the circulation, judged against a reference dose that is usually intravenous. By Cmax is commonly meant the maximum level reached in the sampled fluid or tissue. For orientation: Tmax means the time from dosing to the highest level. The term Emax denotes the greatest response seen or fitted, relative to the assay's reference. The term half-life denotes how long it takes for the measured level to halve.

Consider `Cc1cc(C)c([C@@H]2O[C@H](CO)[C@@H](O)[C@H](O)[C@H]2O)cc1Cc1ccc(/C=C/C(C)(C)C(=O)NC(C)(C)CO)cc1Cl`, for which the IC50 in data set [1] amounted to 176 nM.

Regarding `Cc1cc(/C=C/C(C)(C)C(=O)NC(C)(C)CO)ccc1Cc1cc([C@@H]2O[C@H](CO)[C@@H](O)[C@H](O)[C@H]2O)c(C)cc1C`, the IC50 in data set [2] was 84 nM; in data set [1], 111 nM. Further, in [3], the Papp turned out to be 7.5 ×10⁻⁶ cm/s.

For `Cc1cc(/C=C/C(C)(C)C(=O)NC(C)(C)C(=O)NCC(C)(C)N)ccc1Cc1cc([C@@H]2O[C@H](CO)[C@@H](O)[C@H](O)[C@H]2O)c(O)cc1C(C)C`, the clearance in [4] is 62.7 mL/min/kg. The concentration at 2 h in data set [5] stood at 1060 ng/g. Further, the concentration at 24 h in data set [6] was determined as 83.8 ng/g. The Vd in data set [7] amounted to 0.964 L/kg. Moreover, in data set [8], the Drug uptake is reported as 1.2%. Also, the figures for the dose excreted at 24 h in data set [9] and in data set [10] were 5.3% and 89.8%, respectively. For the same compound, the bioavailability in [11] came to 0.09%. For the same compound, the peak level in [12] (Cmax) was 5.34 ng/mL. Further, in data set [13], the concentration at 72 h stood at 12.5 ng/g.

Consider `Cc1cc(O)c([C@@H]2O[C@H](CO)[C@@H](O)[C@H](O)[C@H]2O)cc1Cc1ccc(/C=C/C(C)(C)C(=O)NC(C)(C)CO)cc1`, for which the IC50 in data set [1] came out at 21 nM.

`COc1cc(C(C)C)c(Cc2ccc(/C=C/C(C)(C)C(=O)NC(C)(C)CO)cc2)cc1[C@@H]1O[C@H](CO)[C@@H](O)[C@H](O)[C@H]1O`: the figures for the IC50 in data set [2] and in data set [1] were 34 nM and 36 nM, respectively. Moreover, the Papp in data set [3] worked out at 1.8 ×10⁻⁶ cm/s.

As for `COc1cc(C(C)C)c(Cc2ccc(/C=C/C(C)(C)C(=O)NC(C)(C)C(=O)NCCN(C)C)cc2)cc1[C@@H]1O[C@H](CO)[C@@H](O)[C@H](O)[C@H]1O`, in data set [4], the clearance is 67 mL/min/kg. Further, the Tmax in data set [14] came out at 2.83 h. In data set [5], the concentration at 2 h stood at 1090 ng/g. Besides, the Activity in data set [15] is 45.7%; in [16], 50.8%; in data set [17] it was “Non-Toxic”; in data set [18] it was 27.5%. The concentration at 24 h in data set [6] came to 104 ng/g. In addition, in data set [7], the Vd was found to be 1.64 L/kg. Besides, in data set [8], the Drug uptake is listed as 2.7%. The dose excreted at 24 h in [9] was 18.1%; in data set [10] it was 65.1%. Besides, the bioavailability in data set [11] stood at 0.17%. In addition, the Emax in data set [19] was 50.8%. Also, the Cmax in data set [12] came to 1.88 ng/mL. The concentration at 72 h in data set [13] was determined as 29.2 ng/g. Besides, in [20], the half-life is 2.39 h.

Consider `COc1cc(C(C)C)c(Cc2ccc(/C=C/C(C)(C)C(=O)NC(C)(C)C(=O)N3CCNCC3)cc2C)cc1[C@@H]1O[C@H](CO)[C@@H](O)[C@H](O)[C@H]1O`, for which the IC50 in data set [2] came out at 200 nM; in data set [1], 34 nM.

Turning to `COc1cc(C(C)C)c(Cc2ccc(/C=C/C(C)(C)C(=O)NC(C)(C)CO)cc2C)cc1[C@@H]1O[C@H](CO)[C@@H](O)[C@H](O)[C@H]1O`, the IC50 in data set [2] stood at 354 nM; in data set [1], 74 nM.
